Assay results of several laboratories.
Protocols differ between the studies behind these lines.
RAF1: RAF proto-oncogene serine/threonine-protein kinase (RAF1, Homo sapiens, UniProt P04049)
RAF1 Y340D/Y341D: RAF proto-oncogene serine/threonine-protein kinase (RAF1, Homo sapiens, UniProt P04049, Y340D/Y341D)

Cc1ccc(Nc2nccc(N(C)c3ccc4c(C)n(C)nc4c3)n2)cc1S(N)(=O)=O — inhibition (RAF1; enzyme activity, inhibitor; 0.3 µM): 77%
Cc1ccc(NC(=O)c2ccc(C)c(C(F)(F)F)c2)cc1C#Cc1nn(C2CCC(O)CC2)c2ncnc(N)c12 (stereo not drawn) — remaining signal (RAF1; cell-free assay; 10 µM): 24%
N#CCCc1ccc2c(c1)-c1[nH]c3ccc([N+](=O)[O-])cc3c1CC(=O)N2 — remaining signal (RAF1; cell-free assay; 0.5 µM): 104%
CNCc1ccc(-c2cc(-c3nc(-c4ccc(S(=O)(=O)C(C)C)cc4)cnc3N)on2)cc1 — inhibition (RAF1; enzyme activity, inhibitor; 0.4 µM): 0%
Nc1c(C(=O)NCc2ccc(C(=O)NCCCC3CCCCC3)cc2)cnn1-c1ccccc1 — remaining binding (RAF1; cell-free assay, competition with immobilised ligand; 0.1 µM): 100%
COc1cc2ncnc(Nc3ccc(Oc4ccccc4)cc3C)c2cc1OC — inhibition (RAF1 Y340D/Y341D; enzyme activity, inhibitor; 1 µM): 27%
CC(C)(C)c1nc(-c2cccc(NS(=O)(=O)c3c(F)cccc3F)c2F)c(-c2ccnc(N)n2)s1 — remaining activity (RAF1 Y340D/Y341D; enzyme activity, inhibitor, radiometric; 1 µM): 1%
CNC(=O)Nc1ccc2c(c1)CC[C@@]21OC(=O)N(CC(=O)N(Cc2ccc(F)cc2)[C@@H](C)C(F)(F)F)C1=O — remaining binding (RAF1; cell-free assay, competition with immobilised ligand; 1 µM): 100%
COc1cc2c(N3CCN(C(=O)Nc4ccc(OC(C)C)cc4)CC3)ncnc2cc1OCCCN1CCCCC1 — remaining signal (RAF1; cell-free assay; 0.5 µM): 96.7%
CN1CC(Oc2cnc(C#N)cc2-c2ccn3nc(NC(=O)C4CC4)cc3c2)C1 — inhibition (RAF1; enzyme activity, inhibitor; 1 µM): 2%
N#Cc1ccc(Nc2ccc3[nH]c(=O)[nH]c3c2)c(Cl)c1 — remaining binding (RAF1; cell-free assay, competition with immobilised ligand; 1 µM): 68%
CN(C)C1CCN(CC#Cc2nn(C3CCCC3)c3nc(NCc4ccccc4)ncc23)C1 (stereo not drawn) — inhibition (RAF1 Y340D/Y341D; enzyme activity, inhibitor, FRET; 1 µM): -4%
COc1cc(-c2cc(-c3ccc(N4CCNCC4)cc3)cnc2N)cc(OC)c1OC — inhibition (RAF1; enzyme activity, inhibitor; 1 µM): 2%
O=C1NC(=O)c2cc(Nc3ccc(F)cc3)c(Nc3ccc(F)cc3)cc21 — remaining signal (RAF1; cell-free assay; 0.5 µM): 81.9%
CCN(CC)CCNC(=O)c1c(C)[nH]c(/C=C2\C(=O)Nc3ccc(F)cc32)c1C — remaining activity (RAF1; enzyme activity, inhibitor; 1 µM): 95%
CN(C)C(=O)Cn1cc(-c2nc(C3(c4ccc(-c5cnc(N)nc5)cc4)CC3)no2)cn1 — remaining binding (RAF1; cell-free assay, competition with immobilised ligand; 1 µM): 100%
Cc1ccc(C(=O)NCc2ccsc2)cc1C#Cc1cn(C(C)C)c2ncnc(N)c12 — activity vs control (RAF1; enzyme activity, inhibitor; 1 µM): 15%
C[C@@H]1CN(c2cc(-c3nn(C)c4ccc(OC5(C)CC5)cc34)ncn2)C[C@H](C)O1 — remaining binding (RAF1; cell-free assay, competition with immobilised ligand; 1 µM): 100%
CSc1nc(C)c(-c2ccnc(Nc3ccc(N4CCOCC4)cc3)c2)[nH]1 — inhibition (RAF1; enzyme activity, inhibitor; 10 µM): 64.1%
O=C(CSc1nc2nccnc2c(=O)n1CCc1ccccc1)Nc1nccs1 — inhibition (RAF1 Y340D/Y341D; enzyme activity, inhibitor; 10 µM): 3%
CCS(=O)(=O)c1cc2cc(C[C@](O)(CC(C)(C)c3ccc(F)cc3C(N)=O)C(F)(F)F)[nH]c2cn1 — remaining binding (RAF1; cell-free assay, competition with immobilised ligand; 1 µM): 83%
COc1cc(Cl)c(C(=O)N[C@@H](CN[C@H]2CC[C@@H](N)CC2)Cc2ccc(C#N)cc2)cc1-c1ccc(CN[C@H](C)c2ccc(C)cc2)o1 — remaining activity (RAF1; enzyme activity, inhibitor; 1 µM): 97%
CCCOc1ccc(OC)c(F)c1C(=O)c1ccc(C(=O)N[C@@H]2CNC[C@H]2NC(=O)c2ccc3[nH]ncc3c2)cc1 — remaining activity (RAF1; enzyme activity, inhibitor; 10 µM): 109%
CC(C)(O)[C@H]1CC[C@H](Nc2ccc3ncc(-c4cccc(C(F)(F)F)c4)n3n2)CC1 — remaining activity (RAF1; enzyme activity, inhibitor; 1 µM): 91.6%
O=C(O)c1cc(-c2ccc(C3CCNCC3)cc2)c2ccc(-c3ccc(C(F)(F)F)cc3)cc2c1 — remaining binding (RAF1; cell-free assay, competition with immobilised ligand; 1 µM): 70%
Cc1[nH]c(/C=C2\C(=O)Nc3ccc(F)cc32)c(C)c1C(=O)N[C@H]1CCN(C(=O)N(C)C)C1 — remaining activity (RAF1; enzyme activity, inhibitor; 1 µM): 100%
CCN(CC)c1ccc(C2=NNC(=O)CC2C)cc1[N+](=O)[O-] (stereo not drawn) — remaining activity (RAF1; enzyme activity, inhibitor; 10 µM): 90%
C[C@@H]1CCN(C(=O)CC#N)C[C@@H]1N(C)c1ncnc2[nH]ccc12 — remaining signal (RAF1; cell-free assay, inhibitor; 0.5 µM): 95.5%
Cc1cc(-n2nc(Cc3cc(F)cc(C(F)(F)F)c3)nc2C)ccc1C(N)=O — remaining binding (RAF1; cell-free assay, competition with immobilised ligand; 1 µM): 87%
O=C(Nc1cnn(-c2csc(C(=O)NC3COC3)c2)c1)Nc1c(F)cccc1Cl — remaining activity (RAF1; enzyme activity, inhibitor; 5 µM): 92.5%
